# Experiment: Toxicity liver stage against HepG2, at 10uM
# Assay type: cell-based
# Set-up: test concentration 10 uM, cell line HepG2-A16-CD81EGFP
# Conditions: human, HepG2-A16-CD81EGFP cells; read-out: INHIBITION
# Method in brief: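 Uninfected HepG2-A16-CD81EGFP cells, 3 × 10^3 per well, 1536-well, plated on prespotted compound at 10 μM final, parasite-free screening media added to match infected plates; puromycin 10 μM positive, DMSO 0.5% negative; run in parallel with 48 h PbLuc assay at 37 °C, 5% CO2; viability by CellTiter-Glo luminescence, normalized to controls.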
row,SMILES,cytotoxicity at 10 µM [%]
1,CCC1(C)Cc2ccccc2-c2nc(NCCCO)nc(O)c21 (stereo unspecified),5.42
2,Cc1noc([C@@H]2C[C@H](NS(=O)(=O)Cc3ccccc3)CN2C)n1,4.5
3,Fc1ccc2nc([C@H]3CCNC3)[nH]c2c1,9.21
4,CC(C)n1nnc2c(sc3nc(N4CCOCC4)c4c(c32)CCC4)c1=O,3.26
5,Cc1nn(C2CCS(=O)(=O)C2)c(O)c1Cc1cccc(Cl)c1 (stereo unspecified),-46.9
6,CC(C)CNC(=O)c1cccc(Oc2ccc3nncn3n2)c1,-1.95
7,CC(C)Cn1cc(C(=O)NC2CCS(=O)(=O)C2)c2ccccc2c1=O (stereo unspecified),0.724
8,Cc1ccc(S(=O)(=O)N(C)c2ccsc2C(=O)NCC(C)C)cc1,10.6
9,CN(C)C(=O)c1nnn(-c2ccc(Br)cc2)n1,7.5
10,CO[C@@H]1CCN(c2ncc(F)cn2)[C@H]1Cc1cnn(C)c1,-2.63
11,Cc1nc(-c2ccccc2)cc2nn(CC(N)=O)c(=O)n12,0.301
12,O=C(Cc1ccc2c(c1)OCC2)Nc1nc(C(F)(F)F)n[nH]1,2.98
13,COC(=O)c1sc2nc3c(c(C(F)(F)F)c2c1N)CN(C(C)=O)CC3,-8.18
14,NC(=O)C1CCN(C(=O)c2cc(-n3cnnn3)ccc2Cl)CC1,12.4
15,O=C(c1cc(-n2cnnn2)ccc1Cl)N1CCC2(CC1)OCCO2,-1.66
16,CN(C)c1nc2n(c(=O)n1)CCN2C(=O)Nc1ccc(Cl)c(Cl)c1,9.76
17,CCS(=O)(=O)Nc1ccc2oc(C)c(C(C)=O)c2c1,7.13
18,OC1(CN2CCC(Cc3ncccn3)CC2)CCOCC1,16.6
19,Cc1ccnc(C2CN(c3ccnc(C)n3)C2)n1,-2.4
20,CCn1cc(S(=O)(=O)N2CCCC3(CC=CNC3=O)C2)cn1 (stereo unspecified),-2.92
21,O=C(c1cc2c(s1)CCC2)N1CCC(c2cnccn2)CC1,-2.34
22,Cc1nc(C2CCCCN2C(=O)c2ccccc2)ncc1C(=O)N(C)C (stereo unspecified),1.9
23,Nc1cc(N2CCCC2c2cnccn2)ncn1 (stereo unspecified),0.153

row,SMILES,cytotoxicity at 10 µM [%]
1,CN1CC(=O)N(c2ccccc2)Cc2c(NC3CC3)ncnc21,6.86
2,O=C1CC2(CCN(C(=O)C3CCCCC3)C2)Nc2ccccc2N1 (stereo unspecified),9.13
3,Cn1nc(C2CCCN2)c2c(C(=O)NCC(F)(F)F)cc(C3CC3)nc21 (stereo unspecified),13.1
4,CS(=O)(=O)N1CC2(CCCN(C3COC3)C2)Cc2ccccc21 (stereo unspecified),5.15
5,OCc1cn(Cc2cccc(F)c2)nn1,8.95
6,COc1cccc(C(C)N2CCN(S(C)(=O)=O)CC2)c1 (stereo unspecified),-8.42
7,Cn1ccc(CS(=O)(=O)Cc2ccccc2)cc1=O,6.02
8,CCc1noc(CNc2ccc(CC(=O)N3CCSCC3)cc2)n1,3.73
9,CC(Nc1ccc(C(F)(F)F)cc1C#N)c1cccc(S(N)(=O)=O)c1 (stereo unspecified),-3.09
10,O=C(c1cc(C2CC2)nc2onc(-c3ccccc3)c12)N1CC[C@H](O)C1,-40.4
11,Cc1nc2c(C#N)cnn2c(C)c1CCC(=O)N(C)C1CC1,-47.2
12,CCc1nsc(N2CCC3(CC2)OCCO3)n1,2.24
13,Cc1cc(N2CCC(N(C)Cc3cc(=O)c(O)co3)CC2)nc(C)n1,2.34
14,Cc1noc(CNc2ccccc2C(=O)N2CCCC(O)C2)n1 (stereo unspecified),-3.13
15,Cc1occc1CNC(=O)C1(C)CCCN1C(=O)c1ccccc1 (stereo unspecified),-9.34
16,COC(=O)CCCNC(=O)N1CCc2c(F)ccc(F)c2C1,-11.2
17,Cn1ccc(C(=O)N(CC(F)(F)F)c2cccc(Cl)c2)cc1=O,-0.0519
18,CCC(=O)N(CC)CCc1nccs1,9.66
19,COCc1noc(Cc2c(C)nn(C)c2C)n1,7
20,O=C(NC1CCCN(c2ccccc2Cl)C1)c1ccc(=O)[nH]n1 (stereo unspecified),-4.46
21,N#Cc1ccsc1N1CCC(Sc2ccncc2)C1=O (stereo unspecified),-15.7
22,CS(=O)(=O)c1nccn1Cc1ccc(F)cc1Cl,-4.99
23,CC(C)(C)C(=O)N1CCN(C(=O)Nc2cnn(CC(F)F)c2)CC1,9.62

row,SMILES,cytotoxicity at 10 µM [%]
1,CC(NC(=O)CN1CCCC1=O)c1ccc(Cl)s1 (stereo unspecified),-6.45
2,COCC(=O)NCCc1ccc(Cl)s1,13.4
3,Cc1nc(C2CCCN2CCc2cccs2)no1 (stereo unspecified),10.4
4,N#Cc1ccc(NC2CCN(c3ncccn3)CC2)cc1Cl,8.8
5,Cc1cc(CCC(=O)N2CC[C@H](O)C2)ccc1Br,2.35
6,CCn1nc2c(cc1=O)CN(Cc1nc3ccccc3c(=O)[nH]1)CC2,-4.71
7,Cc1ccc(NC(=O)N2CCOC(C)C2)cc1Cl (stereo unspecified),-6.78
8,O=C(CC1CC1)N1CCCn2nnc(CNc3ncccn3)c2C1,-0.802
9,CCc1ncnc2c1CCN(S(=O)(=O)c1ccccc1)CC2,-96.8
10,Cc1nc(CN2C(=O)CC[C@@H]3[C@H]2CCN3C(=O)c2ccc[nH]2)cs1,-77.3
11,CC(=O)N1CCC2(CCCN(C(=O)c3ccc(Cl)c(C(F)(F)F)c3)C2)C1 (stereo unspecified),-81.8
12,CC(=O)c1cnc(N(C)Cc2cc(C)cc(C)n2)nc1C,8.81
13,Cc1cnc(C)c(-c2cc(O)c3c(c2)CN(c2nccs2)CCO3)n1,1.08
14,CC(C)S(=O)(=O)N1CCCC(c2nccn2Cc2cccnc2)C1 (stereo unspecified),3.72
15,CCc1nc(NCC2CCCN(C(=O)C3CC3)C2)c2cnn(C)c2n1 (stereo unspecified),1.14
16,CC1(C)CC1(C(=O)N1CC(c2cccnc2)C1)c1ccccc1F (stereo unspecified),-10.7
17,COc1cc2c(cc1-c1nc3c(cnn3C)[nH]1)OCO2,-8.9
18,CCc1nnc(CN(C)Cc2cccc(C(=O)Nc3cnn(C)c3)c2)o1,-5.54
19,Nc1cc(-c2cccc3c2CCNC3)ncn1,-8.27
20,O=C(c1ccco1)N1CCN(Cc2nc(C3CC3)no2)CC1,5.21
21,Cc1nn(C)c2nc(N3CCCCC3c3nccs3)sc12 (stereo unspecified),10.2
22,COc1ccc(-c2nc3c([nH]2)CCNC3)c(OC)c1OC,0.786
23,c1ccc(CN2CCC(CNc3ncnc4c3CCNCC4)CC2)cc1,-4.84

row,SMILES,cytotoxicity at 10 µM [%]
1,CN1CC(c2ccccc2)CC12CCN(C(=O)c1ccc(Cl)cn1)CC2 (stereo unspecified),3.62
2,C=C(C)COc1cccc(CNCc2nc3ccccc3c(=O)[nH]2)c1,-40.9
3,CCC(C(=O)NCc1ccncc1)N(c1cccc(Cl)c1)S(C)(=O)=O (stereo unspecified),-4.31
4,Cc1noc(-c2ccc(N(C)Cc3cccnc3)nc2)n1,-1.24
5,CC(C)(CO)NC(=O)C1CCC(=O)N(Cc2ccc(Cl)cc2)C1 (stereo unspecified),-6.14
6,C[C@@H]1CN(C(=O)c2cnc(C3CC3)nc2)CC[C@@]1(O)C1CCOCC1,-13.9
7,CN(Cc1ccc(F)cc1)CC1(O)CCCN(CC(C)(C)C)C1=O (stereo unspecified),-9.35
8,CCc1ccccc1CN1CC[C@@H](NC(=O)c2cccnc2)[C@H](O)C1,-9.67
9,CN(C)C(=O)CCC(=O)NCc1cccnc1-n1cnc2ccccc21,-3.97
10,CN(C)Cc1nnc(C2CCN(C(=O)CCc3cccs3)CC2)n1C,-15.9
11,COCCN1CCN(C(C)c2nc(C3CC3)no2)CC1 (stereo unspecified),-8.36
12,COc1ccc(CC(=O)N2CCCC(c3cc(C)[nH]n3)C2)cc1 (stereo unspecified),-7.69
13,CCC(O)CN1CCN(C(=O)Cc2ccc(C)nc2)CC1 (stereo unspecified),-9.24
14,Cc1nc(C2CCCN(C(=O)CCCn3ccnc3C)C2)no1 (stereo unspecified),-13.4
15,Cc1noc(Cl)c1CCC(=O)N1CCN(c2ncccn2)CC1,-2.01
16,Cc1nc(C2CCCN2Cc2nnc(C3CC3)o2)no1 (stereo unspecified),-5.97
17,COc1ccc(-c2noc(CN3CCOCC3C)n2)cc1OC (stereo unspecified),-7.3
18,CC(C)N(Cc1nc2c(cnn2C)c(=O)[nH]1)c1ccccc1,-12.6
19,CS(=O)(=O)c1ccc(CNC(=O)N2CCC(C(N)=O)C2)cc1 (stereo unspecified),-8.03
20,CCn1nnc2cc(C(=O)N3CCCC3Cn3cc(C)cn3)ccc21 (stereo unspecified),-9.8
21,Cn1cc(C(=O)NC2CCN(C(=O)NCC3CCSCC3)CC2)cn1,4.02
22,COc1ccc(CNC(=O)NC(C)Cn2cccn2)cc1O (stereo unspecified),-3.1
23,CC(O)CN(CC(=O)NC(=O)NC1CC1)c1ccccc1 (stereo unspecified),-2.14

row,SMILES,cytotoxicity at 10 µM [%]
1,CCc1nc(CN2CCCN(C(=O)c3c(C)noc3C)CC2)cs1,1.74
2,Clc1cccnc1OC1CCNCC1,-10.9
3,Cc1c(C)n(CC(O)CN2CCN(CCO)CC2)c2c(Cl)cccc12 (stereo unspecified),-12.9
4,CN1C(=O)CCC12CCC(NC(=O)NCc1cccnc1)CC2 (stereo unspecified),-99.8
5,Cc1c(Br)cccc1C(=O)NCCC1CCCNC1 (stereo unspecified),-11.7
6,Cn1ccnc1CN1CCC2(CC1)CC(NC(=O)c1ccccn1)CO2 (stereo unspecified),-2.05
7,Cc1ccc(CN2CCOC3(CCCN(C(=O)c4ccco4)C3)C2)s1 (stereo unspecified),-10.3
8,Fc1cccc(CN2C[C@@H]3CN(c4ncccn4)C[C@@H]3C2)c1,6.81
9,COc1ccc(CN2C[C@H]3C[C@H](CN(C)C)O[C@H]3C2)cc1,-7.4
10,Cc1occc1C(=O)N1CCC2(CCN(C(=O)c3cccnc3)C2)CC1,-88.1
11,O=C(Nc1cccnc1)[C@H]1C[C@@H]2CCN(Cc3nccs3)C[C@@H]2O1,-68.2
12,CN(Cc1cccnc1)Cc1cncc2c1CCN(Cc1ccoc1)C2,-100
13,O=C(C1CCCO1)N1C[C@@H]2CCN(c3cnccn3)C[C@@H]2C1 (stereo partly specified),-0.832
14,Cc1noc(C)c1C(=O)N1CCOC2(COCCN(C(C)C)C2)C1 (stereo unspecified),2.71
15,CN(C)C(=O)c1cnc2n1CCN(Cc1ccc3c(c1)OCO3)C2,-69
16,CN1CCO[C@@H]2CN(S(=O)(=O)c3cccs3)CC[C@@H]2C1,11.7
17,CO[C@H]1CCN(Cc2c(C)noc2C)[C@@H]2CN(Cc3cccnc3)C[C@H]12,5.55
18,Cc1n[nH]cc1CNCc1ccnc(OCC(F)(F)F)c1,5.33
19,COc1ccc(CN2C[C@@H]3C[C@H](C(=O)Nc4cccnc4)[C@H](C2)O3)cc1,-72.4
